High-throughput results (PubChem BioAssay)
ALR H2O2 inh: inhibitors of human ALR sulfhydryl oxidase, primary screen, biochemical, H2O2 detection, HRP-luminol luminescence, single point. FAD-linked sulfhydryl oxidase ALR (Homo sapiens), P55789. purified ALR, DTT oxidation. inhibition, % (concentration not given with the values). 290,000 compounds, 3.8% hits;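 active = mean replicate inhibition above about 79%, with every replicate also reaching it, limit read from the data; inconclusive = only one of the two criteria met; inactive = mean below limit and not every replicate reaching it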
Target sequence (P55789 whole entry, looked up): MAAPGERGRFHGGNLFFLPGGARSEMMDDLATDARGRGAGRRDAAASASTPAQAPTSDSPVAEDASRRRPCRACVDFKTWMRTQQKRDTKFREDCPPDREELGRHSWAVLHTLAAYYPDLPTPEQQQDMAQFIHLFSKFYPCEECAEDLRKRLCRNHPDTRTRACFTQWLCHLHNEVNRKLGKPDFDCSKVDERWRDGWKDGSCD
CAL PDZ FP-1: untagged CAL PDZ binding inhibitors, primary screen, biochemical, fluorescence polarization, HTS; inhibition, % at 24.9 µM; Golgi-associated PDZ and coiled-coil motif-containing protein (Homo sapiens), Q9HD26; purified CAL PDZ, TMR-peptide fluorescence polarization, 1 h; AID 602252, 2012; 300,000 compounds, 0.92% hits;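 active = mean inhibition of at least 30% with at least half of replicates also reaching 30%; inconclusive = no clear call, values can overlap the other calls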
CAL PDZ FP-2: CAL PDZ peptide-binding inhibitors, primary screen, biochemical, fluorescence polarization, Cer-tagged CAL PDZ, HTS. inhibition, % at 20 µM. 330,000 compounds, 0.02% hits. purified CAL PDZ, TMR-peptide fluorescence polarization, 1 h. Golgi-associated PDZ and coiled-coil motif-containing protein (Homo sapiens), Q9HD26;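 active = highest replicate inhibition of at least 40%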
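Read-out basis: mP drop reported as inhibition | Assay system: Tagged CAL PDZ protein CerCALP, purified | Benchmarks: Unlabelled peptide for full inhibition, DMSO wells as neutral | Schedule: 1 h incubation at room temperature before polarization reading | Buffer or medium: Sodium phosphate/NaCl buffer pH 7.4 with TCEP, IgG, Thesit | Doses: Single point, 20 µM | Measured by: Fluorescence polarization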
Rtt109 Vps75: inhibitors of C. albicans Rtt109/Vps75 HAT, primary screen, biochemical, ThioGlo CoA-SH fluorescence, plate reader | Histone acetyltransferase RTT109 (Candida albicans (strain SC5314 / ATCC MYA-2876)), … | purified Rtt109/Vps75, 4 h | inhibition, % at 34.9 µM | 330,000 compounds, 0.16% hits;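 active = inhibition of at least 50% in every replicate; inconclusive = best replicate reaches 50% inhibition but some replicates fall short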
Target sequence (Q5AAJ8 whole entry, looked up): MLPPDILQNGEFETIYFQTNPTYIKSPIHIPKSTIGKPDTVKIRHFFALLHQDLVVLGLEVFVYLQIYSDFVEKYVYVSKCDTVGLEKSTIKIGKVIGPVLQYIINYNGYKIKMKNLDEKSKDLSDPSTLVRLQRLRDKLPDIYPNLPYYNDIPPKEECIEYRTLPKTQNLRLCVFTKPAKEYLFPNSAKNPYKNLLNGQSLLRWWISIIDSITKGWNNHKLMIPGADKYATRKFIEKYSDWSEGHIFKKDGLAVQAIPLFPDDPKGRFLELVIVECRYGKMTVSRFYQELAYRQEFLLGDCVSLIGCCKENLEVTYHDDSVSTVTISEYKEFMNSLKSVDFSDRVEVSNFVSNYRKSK
Dyrk1A ADPGlo: rat Dyrk1A kinase inhibitors, primary screen, biochemical, single point, plate reader | ADP-Glo luminescence, NFATc1 peptide | Dual specificity tyrosine-phosphorylation-regulated kinase 1A (Rattus norvegicus), Q63470 | 310,000 compounds, 0.43% hits | inhibition, % at 12.5 µM; in the data active = inhibition above about 50%
Hits are given with their value; – = inactive; ? = inconclusive; · = not tested or not shown. Hits are enriched below; roughly 4.3% of the tested compounds scored in any of these assays.

SMILES	ALR H2O2 inh	CAL PDZ FP-1	CAL PDZ FP-2	Rtt109 Vps75	Dyrk1A ADPGlo
CC(C)(C)c1csc(NC(=O)c2c(F)c(F)c(F)c(F)c2F)n1	98	–	·	–	–
CN(C)c1ccc(NC(=O)CSc2nnc(-c3cnccn3)n2C)cc1	99.3	–	–	–	–
COc1cccc(/C=C2/SC(=O)N(CC(=O)N3CCc4ccccc4C3)C2=O)c1OCC(=O)O	98	–	–	–	–
C#CCOCCOCCOCCNc1nc(N2CCN(C(=O)[C@H](CCCN=C(N)N)n3cc(C(N)[C@@H](C)CC)nn3)CC2)nc(N2CCN(C(=O)[C@H](CCCCN)n3cc([C@@H](N)[C@H](C)CC)nn3)CC2)n1 (some centres undefined)	–	–	–	54	–
COc1ccc(SCCc2ccncc2)cc1	92.7	–	–	–	–
O=C(COC(=O)CC1CCCCC1)Nc1c(Cl)cccc1Cl	·	–	–	–	–
O=C(/C=C/c1ccc(O)c(O)c1)OC(Cc1ccc(O)c(O)c1)C(=O)O (centres undefined)	99	–	–	–	–
CCc1cccc(C)c1NC(=O)c1ccc2c(c1)CCN2S(C)(=O)=O	–	–	–	–	–
COCCNC(=O)C(=O)NNS(=O)(=O)c1ccc(Cl)cc1	–	·	–	–	–
C/C(=N/NC(=O)c1ccncc1)c1ccccc1	–	–	–	–	–
O=C(c1ccc2nc[nH]c2c1)N1CCc2ccccc2C1	–	54	–	–	·
COc1ccc(NC(=O)CSc2nc3c(sc4ccccc43)c(=O)n2CCCN2CCCC2)cc1	99.0	–	–	–	–
COc1ccc(OC)c(NC(=O)C(C)N2c3cccc4cccc(c34)S2(=O)=O)c1 (centres undefined)	–	72.6	–	–	–
CC(CN1CCN(C)CC1)OC(=O)c1ccccc1Cl (centres undefined)	–	–	–	–	–
O=C(COC(=O)c1cn(-c2ccccc2)nc1-c1cccnc1)NC1CC1	–	–	–	–	–
COc1ccc(CCN2CC(C(=O)NC3CCCCC3)CC2=O)cc1OC (centres undefined)	–	–	–	–	–
O=C1NC(C(=O)O)=CC(c2ccc([N+](=O)[O-])cc2)N1 (centres undefined)	78.1	–	–	–	–
Cc1onc(-c2ccccc2)c1C(=O)Nc1ccon1	–	–	–	–	–
CCC1CCCCN1S(=O)(=O)c1ccc(NC(=O)c2nc(S(C)(=O)=O)ncc2Cl)cc1 (centres undefined)	77.1	–	–	–	–
COc1ccc(N2CCN(CC(=O)Nc3ccc(C)cc3)CC2)cc1	90	–	–	–	–
Cc1cc(-n2c(C)cc(C(=O)CSc3ncnc4ccccc34)c2C)no1	98.3	–	–	–	–
Cc1cc(-c2nnnn2-c2cc(Cl)cc(Cl)c2)no1	–	–	–	–	·
CN(Cc1cccnc1)Cc1cn(Cc2ccccc2)nc1-c1ccc2c(c1)OCO2	–	–	–	–	–
CC(=O)C(=Nc1ccccc1Cl)NNc1ccc(Cl)cc1	95.1	–	–	–	–
COc1ccc(S(=O)(=O)Cc2ccc(C(=O)N3CCN(C4CCCCC4)CC3)o2)cc1	91.7	–	–	–	–
SMILES	ALR H2O2 inh	CAL PDZ FP-1	CAL PDZ FP-2	Rtt109 Vps75	Dyrk1A ADPGlo
CCNc1nc(NC(C)CC)nc(Oc2ccc(OCC)nn2)n1 (centres undefined)	–	–	–	–	–
COc1ccccc1NS(=O)(=O)c1cc(NC(=O)Cc2n[nH]c(=O)c3ccccc23)ccc1Cl	–	–	–	–	·
CC1CCC(C#N)(N(C)C(=O)CSc2nnc(C3CC3)n2C2CC2)CC1 (centres undefined)	·	–	–	–	–
Cc1ccc(S(=O)(=O)N2CCCOC2CNC(=O)C(=O)NCc2cccs2)cc1 (centres undefined)	–	–	–	–	–
COc1ccc(C(=O)N2CCc3c([nH]c4ccccc34)C2C(F)(F)F)cc1 (centres undefined)	–	–	–	–	–
CC(=O)Nc1ccc(S(=O)(=O)N2CCNC(=O)C2)cc1	–	·	–	–	–
Oc1cc(-c2ccccc2)c2ccccc2c1	99	–	–	–	–
COC(=O)C1C2CC3c4[nH]c5cc(OC)ccc5c4CCN3CC2CC(O)C1OC (centres undefined)	·	–	–	–	–
O=C(NC1CCCc2ccccc21)N[C@@H](Cc1ccccc1)C(=O)O (some centres undefined)	–	–	–	–	–
CCCC(C(=O)NC(C)(C)CC)N(Cc1ccco1)C(=O)CNS(=O)(=O)c1ccccc1 (centres undefined)	–	·	–	–	–
COc1ccc(C2SCC(C(=O)O)N2C(C)=O)cc1 (centres undefined)	–	–	·	–	–
C=CCn1c(=N)n(CC(=O)OCC)c2ccccc21	99	–	–	–	–
COC(=O)CCSCC(=O)Nc1ccc(C)c(S(=O)(=O)N2CCCCC2)c1	99	–	–	–	–
O=c1c2c(-c3cccs3)csc2ncn1-c1ccccc1	–	–	–	–	–
Cc1cc([N+](=O)[O-])nn1Cn1nc([N+](=O)[O-])cc1C	–	–	–	·	–
COc1cccc(N2CCN(CC(=O)NC(C)c3ccccc3)CC2)c1 (centres undefined)	81	–	–	–	·
CCOc1cc(C2NN=C(c3ccc(C)cc3)S2)ccc1O (centres undefined)	–	–	–	–	–
S=c1[nH]nc(-c2ccncc2)n1Cc1ccco1	96	–	–	–	–
CN(Cc1ccccc1C#N)S(=O)(=O)c1cccs1	–	·	–	–	–
COc1cccc(OCCOc2ccc(/C=C3/SC(=S)NC3=O)cc2)c1	–	–	–	·	–
Fc1ccccc1C1CC(c2ccco2)=Nc2ccccc2S1 (centres undefined)	–	–	–	83.2	·
C[C@H](NC(=O)c1ccco1)C(=O)Nc1cc(S(=O)(=O)N2CCCC2)ccc1OCC(F)(F)F	–	–	–	–	–
CC(=O)Nc1ccc2c(c1)nc1n2CCSC1	99.3	·	–	?	–
CCc1cc2ccccc2nc1SCC(=O)Nc1cc(OC)c(OC)cc1C(=O)O	–	–	–	–	–
O=C(NNC(=O)c1ccc(Br)s1)c1ccc(F)c(S(=O)(=O)N2CCOCC2)c1	–	·	–	–	–
SMILES	ALR H2O2 inh	CAL PDZ FP-1	CAL PDZ FP-2	Rtt109 Vps75	Dyrk1A ADPGlo
CCOC(=O)C1(Cc2cccc(OC)c2)CCN(Cc2cccc(OC)c2O)CC1	–	·	–	–	–
CC(=O)N1CCC(N(CCN2CCOCC2)C(=S)Nc2cc(C)ccc2C)CC1	–	–	–	–	–
CC(C)Cn1c(-c2ccc(Br)cc2)c[nH]c1=S	97	–	–	–	–
Fc1cccc(Cl)c1CNn1cn[nH]c1=S	82	–	–	–	–
O=C(O)C1=CC(=C(c2ccc(O)c(C(=O)O)c2)c2ccc(O)c(C(=O)O)c2)C=CC1=O	97.4	·	·	·	·
CCOC(=O)c1c(N)sc(C(O)(C(F)(F)F)C(F)(F)F)c1-c1ccccc1	·	–	–	–	–
N#Cc1cc2c([nH]c1=S)CCCCCC2	·	–	–	–	–
